Measurements reported in ChEMBL document CHEMBL4190270, “Novel 4-arylaminoquinazoline derivatives with (E)-propen-1-yl moiety as potent EGFR inhibitors with enhanced antiproliferative activities against tumor cells” (Eur J Med Chem, 2017).
Calls of active or inactive are those of the source. The rule behind the calls is not given here.

Key:
[1] = tested on: NCI-H1975; test: Antiproliferative activity against human NCI-H1975 cells harboring EGFR L858R/T790M mutant after 72 hrs by MTT assay; type: functional, cell-based; conditions: NCI-H1975, 72 h
[2] = tested on: A-431; test: Antiproliferative activity against human A431 cells harboring wild type EGFR after 72 hrs by MTT assay; type: functional, cell-based; conditions: A-431, 72 h
Outline: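 Cells grown in DMEM or 1640 with 10% FBS, penicillin/streptomycin and 2 mM L-glutamine, plated in 96 wells for 24 h at 37 °C under 5% CO2. Exposed to compound as an 8-point series, or to 0.5% DMSO, for 72 h. Then MTT (5 mg/ml) for 4 h, formazan dissolved in DMSO, absorbance read at 570 nm (630 nm reference). IC50 by nonlinear regression; mean ± SD of at least three independent experiments.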

[3] = tested on: A549; test: Antiproliferative activity against human A549 cells harboring wild type EGFR/K-Ras mutant after 72 hrs by MTT assay; type: functional, cell-based; conditions: A549, 72 h
[4] = tested on: SW480; test: Antiproliferative activity against human SW480 cells harboring wild type EGFR after 72 hrs by MTT assay; type: functional, cell-based; conditions: SW480, 72 h
[5] = molecular target: T1, Epidermal growth factor receptor (Homo sapiens, UniProt P00533); type: cell-based, HEK293
T1 sequence (P00533 whole entry): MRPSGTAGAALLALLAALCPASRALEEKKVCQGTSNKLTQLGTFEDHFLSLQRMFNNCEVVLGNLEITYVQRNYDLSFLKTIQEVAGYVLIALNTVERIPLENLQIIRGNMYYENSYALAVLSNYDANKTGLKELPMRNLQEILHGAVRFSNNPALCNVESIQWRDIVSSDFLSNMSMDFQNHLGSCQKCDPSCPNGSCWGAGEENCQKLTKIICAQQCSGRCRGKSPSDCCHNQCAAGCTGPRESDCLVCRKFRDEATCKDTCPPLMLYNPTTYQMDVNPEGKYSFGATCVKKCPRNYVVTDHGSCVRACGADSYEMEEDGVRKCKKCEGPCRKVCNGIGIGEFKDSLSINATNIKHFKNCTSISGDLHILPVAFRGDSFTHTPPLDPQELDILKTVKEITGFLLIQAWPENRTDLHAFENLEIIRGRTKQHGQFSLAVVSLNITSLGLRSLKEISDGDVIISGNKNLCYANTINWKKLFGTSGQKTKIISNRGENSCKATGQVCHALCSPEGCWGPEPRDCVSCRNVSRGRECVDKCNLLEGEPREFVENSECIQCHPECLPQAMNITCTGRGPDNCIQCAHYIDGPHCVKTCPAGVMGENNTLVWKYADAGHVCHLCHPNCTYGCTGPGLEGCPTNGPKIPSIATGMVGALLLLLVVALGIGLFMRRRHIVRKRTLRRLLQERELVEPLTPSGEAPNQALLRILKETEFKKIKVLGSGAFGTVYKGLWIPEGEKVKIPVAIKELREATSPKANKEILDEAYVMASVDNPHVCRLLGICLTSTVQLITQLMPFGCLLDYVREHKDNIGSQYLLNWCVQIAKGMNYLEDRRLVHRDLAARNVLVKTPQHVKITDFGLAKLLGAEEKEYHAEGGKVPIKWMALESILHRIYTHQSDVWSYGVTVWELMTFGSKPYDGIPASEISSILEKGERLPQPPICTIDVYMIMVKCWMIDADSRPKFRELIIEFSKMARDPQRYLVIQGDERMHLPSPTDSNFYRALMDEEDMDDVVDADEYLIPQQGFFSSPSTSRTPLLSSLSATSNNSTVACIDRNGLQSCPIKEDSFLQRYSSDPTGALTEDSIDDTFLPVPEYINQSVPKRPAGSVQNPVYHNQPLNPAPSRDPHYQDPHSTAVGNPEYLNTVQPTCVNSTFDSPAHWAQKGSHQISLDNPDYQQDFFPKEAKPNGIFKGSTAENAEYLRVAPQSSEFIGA

[6] = molecular target: T1, Epidermal growth factor receptor; test: Inhibition of EGF-induced EGFR phosphorylation at Tyr-residue in human A549 cells at 5 uM preincubated for 2 hrs followed by EGF stimulation for 10 mins by Western blot analysis; type: cell-based
Outline: (§1)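 Cells grown in 6-well plates with 10% FBS to 90% confluence, then serum-starved 24 h. Exposed to a dose range of compound, or to 25 μM reference drug, for 2 h, then stimulated with 50 ng/mL EGF for 10 min at 37 °C. Lysed in RIPA with protease/phosphatase inhibitors. 20 µg protein run on 10% SDS-PAGE, transferred to PVDF, blocked with 5% milk, immunoblotted and detected by ECL.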

[7] = molecular target: T1, Epidermal growth factor receptor; test: Inhibition of EGF-induced EGFR phosphorylation at Y1086-residue in human A549 cells at 5 uM preincubated for 2 hrs followed by EGF stimulation for 10 mins by Western blot analysis; type: cell-based; outline: as §1
[8] = molecular target: T1, Epidermal growth factor receptor; test: Inhibition of EGF-induced EGFR phosphorylation at Y992-residue in human A549 cells at 5 uM preincubated for 2 hrs followed by EGF stimulation for 10 mins by Western blot analysis; type: cell-based; outline: as §1
[9] = molecular target: T1, Epidermal growth factor receptor; test: Inhibition of EGFR in human A549 cells assessed as reduction in EGF-induced Akt phosphorylation at S473 residue at 5 uM preincubated for 2 hrs followed by EGF stimulation for 10 mins by Western blot analysis; type: cell-based; outline: as §1
[10] = molecular target: T1, Epidermal growth factor receptor; test: Inhibition of EGFR in human A549 cells assessed as reduction in EGF-induced ERK1/2 phosphorylation at T202/Y204 residues at 5 uM preincubated for 2 hrs followed by EGF stimulation for 10 mins by Western blot analysis; type: cell-based; outline: as §1
[11] = tested on: A549; test: Effect on total EGFR protein expression in human A549 cells at 1 to 25 uM preincubated for 2 hrs followed by EGF stimulation for 10 mins by Western blot analysis; type: ADME, cell-based; conditions: a549, 10 min; outline: as §1
[12] = tested on: A549; test: Effect on total AKT protein expression in human A549 cells at 1 to 25 uM preincubated for 2 hrs followed by EGF stimulation for 10 mins by Western blot analysis; type: ADME, cell-based; conditions: a549, 10 min; outline: as §1
[13] = tested on: A549; test: Effect on total ERK1/2 protein expression in human A549 cells at 1 to 25 uM preincubated for 2 hrs followed by EGF stimulation for 10 mins by Western blot analysis; type: ADME, cell-based; conditions: a549, 10 min; outline: as §1
[14] = molecular target: T1, Epidermal growth factor receptor; test: Inhibition of EGFR in human A549 cells assessed as reduction in EGF-induced STAT3 phosphorylation at 1 to 25 uM preincubated for 2 hrs followed by EGF stimulation for 10 mins by Western blot analysis; type: cell-based; outline: as §1
[15] = tested on: Epidermal growth factor receptor (Homo sapiens), P00533 [L858R,T790M]; test: Inhibition of EGF-induced EGFR L858R/T790M double mutant phosphorylation at Tyr-residue in human NCI-H1975 cells preincubated for 2 hrs followed by EGF stimulation for 10 mins by Western blot analysis; type: cell-based; outline: as §1
Epidermal growth factor receptor (Homo sapiens), P00533 [L858R,T790M], sequence (P00533 whole entry T790M/L858R, looked up): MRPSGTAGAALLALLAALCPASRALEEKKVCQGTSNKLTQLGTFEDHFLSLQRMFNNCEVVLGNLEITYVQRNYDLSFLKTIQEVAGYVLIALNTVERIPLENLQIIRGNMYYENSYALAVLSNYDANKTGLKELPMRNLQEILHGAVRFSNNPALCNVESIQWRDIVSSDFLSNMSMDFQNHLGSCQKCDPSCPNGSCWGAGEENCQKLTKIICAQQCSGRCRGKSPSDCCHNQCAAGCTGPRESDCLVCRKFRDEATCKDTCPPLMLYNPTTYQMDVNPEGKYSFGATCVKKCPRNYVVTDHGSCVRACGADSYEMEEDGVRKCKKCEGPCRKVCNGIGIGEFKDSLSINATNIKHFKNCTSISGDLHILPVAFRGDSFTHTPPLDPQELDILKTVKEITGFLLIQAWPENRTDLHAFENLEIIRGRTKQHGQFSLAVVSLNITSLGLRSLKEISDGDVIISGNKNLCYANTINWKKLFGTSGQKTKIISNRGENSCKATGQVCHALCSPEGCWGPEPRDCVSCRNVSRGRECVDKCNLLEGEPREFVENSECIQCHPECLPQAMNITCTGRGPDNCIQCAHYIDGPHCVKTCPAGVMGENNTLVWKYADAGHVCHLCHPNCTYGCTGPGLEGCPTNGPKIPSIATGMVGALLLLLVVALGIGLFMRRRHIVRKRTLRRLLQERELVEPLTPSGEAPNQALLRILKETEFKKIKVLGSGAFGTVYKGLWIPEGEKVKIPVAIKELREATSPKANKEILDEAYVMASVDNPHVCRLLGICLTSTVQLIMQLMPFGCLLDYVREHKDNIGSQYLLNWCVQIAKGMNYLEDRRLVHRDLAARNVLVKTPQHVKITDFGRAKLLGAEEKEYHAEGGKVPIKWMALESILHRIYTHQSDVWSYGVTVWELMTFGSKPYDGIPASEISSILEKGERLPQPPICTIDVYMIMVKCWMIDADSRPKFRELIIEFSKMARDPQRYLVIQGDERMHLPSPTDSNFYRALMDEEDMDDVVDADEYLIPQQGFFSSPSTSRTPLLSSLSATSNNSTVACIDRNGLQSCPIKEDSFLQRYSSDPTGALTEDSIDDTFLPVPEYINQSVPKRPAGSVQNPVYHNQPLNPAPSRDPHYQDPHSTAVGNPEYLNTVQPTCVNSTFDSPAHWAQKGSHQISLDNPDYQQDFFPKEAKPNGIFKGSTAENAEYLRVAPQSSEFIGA

[16] = tested on: Epidermal growth factor receptor (Homo sapiens), P00533 [L858R,T790M]; test: Inhibition of EGF-induced EGFR L858R/T790M double mutant phosphorylation at Y1068-residue in human NCI-H1975 cells preincubated for 2 hrs followed by EGF stimulation for 10 mins by Western blot analysis; type: cell-based; outline: as §1
[17] = tested on: Epidermal growth factor receptor (Homo sapiens), P00533 [L858R,T790M]; test: Inhibition of EGF-induced EGFR L858R/T790M double mutant phosphorylation at Y992-residue in human NCI-H1975 cells preincubated for 2 hrs followed by EGF stimulation for 10 mins by Western blot analysis; type: cell-based; outline: as §1
[18] = tested on: Epidermal growth factor receptor (Homo sapiens), P00533 [L858R,T790M]; test: Inhibition of EGFR L858R/T790M double mutant in human NCI-H1975 cells assessed as reduction in EGF-induced Akt phosphorylation at Ser473 residue at 25 uM preincubated for 2 hrs followed by EGF stimulation for 10 mins by Western blot analysis; type: cell-based; outline: as §1
[19] = tested on: Epidermal growth factor receptor (Homo sapiens), P00533 [L858R,T790M]; test: Inhibition of EGFR L858R/T790M double mutant in human NCI-H1975 cells assessed as reduction in EGF-induced ERK1/2 phosphorylation at T202/Y204 residues at 25 uM preincubated for 2 hrs followed by EGF stimulation for 10 mins by Western blot analysis; type: cell-based; outline: as §1
[20] = molecular target: T1, Epidermal growth factor receptor; conditions: A549, at 25 µM
[21] = molecular target: T1, Epidermal growth factor receptor; conditions: A549, at 25 µM; remark: listed apart in the source
[22] = molecular target: T1, Epidermal growth factor receptor; conditions: A549, at 25 µM; remark: listed apart in the source
[23] = molecular target: T1, Epidermal growth factor receptor; conditions: A549, at 25 µM; remark: listed apart in the source
[24] = molecular target: T1, Epidermal growth factor receptor; conditions: A549, at 25 µM; remark: listed apart in the source
[25] = tested on: Epidermal growth factor receptor (Homo sapiens), P00533 [L858R,T790M]; conditions: NCI-H1975, at 25 µM

With `CS(=O)(=O)CCNCc1ccc(-c2ccc3ncnc(Nc4ccc(OCc5cccc(F)c5)c(Cl)c4)c3c2)o1` [LAPATINIB] the IC50 [1] was 9.08 µM.
For `C/C=C/c1ccc(Nc2ncnc3ccc(-c4ccc(CNCCS(C)(=O)=O)o4)cc23)cc1`, the IC50 [2] was 37.6 µM, the IC50 [3] was 84.5 µM and the IC50 [1] was > 100 µM. It also gave an IC50 [4] of 56.3 µM.
Compound `C/C=C/c1ccc(Nc2ncnc3cc(OCc4ccccc4)c(OCc4ccccc4)cc23)cc1` has an IC50 [2] of 28.1 µM, an IC50 [3] of 36.5 µM and an IC50 [1] of 44.1 µM. For the same compound, the IC50 [4] was 37 µM.
With `C/C=C/c1ccc(Nc2ncnc3cc(OC)c(OCCN4CCOCC4)cc23)cc1` the IC50 [2] was 47.1 µM, the IC50 [3] was 26.5 µM and the IC50 [1] was > 100 µM. It also gave an IC50 [4] of 28.2 µM.
With `C/C=C/c1ccc(Nc2ncnc3ccc(OCCN4CCOCC4)cc23)cc1` the IC50 [2] was 57.7 µM, the IC50 [3] was 85.3 µM and the IC50 [1] was > 100 µM. The IC50 [4] was 62.6 µM.
In the case of `C/C=C/c1ccc(Nc2ncnc3cc4c(cc23)OCCO4)cc1`, the IC50 [2] is reported as > 100 µM, the IC50 [3] is reported as 38.2 µM and the IC50 [1] is reported as > 100 µM. For the same compound, the IC50 [4] was 34 µM.
Compound `C/C=C/c1ccc(Nc2ncnc3cc(OCCOC)c(OCCOC)cc23)cc1` has an IC50 [2] of 23.9 µM, an IC50 [3] of 24.7 µM and an IC50 [1] of 27.7 µM. For the same compound, the IC50 [4] was 43.6 µM.
In the case of `C/C=C/c1ccc(Nc2ncnc3cc(OCCCN4CCOCC4)c(OCCCN4CCOCC4)cc23)cc1`, the IC50 [5] is reported as 20.7 nM, the inhibition [6] is reported as “Active” and the inhibition [7] is reported as “Active”. The inhibition [8] was “Active”, the inhibition [9] was “Active” and the inhibition [10] was “Active”. For the same compound, the Activity [11] was “Non-Toxic”, the Activity [12] was “Non-Toxic” and the Activity [13] was “Non-Toxic”. For the same compound, the inhibition [14] was “inactive”, the inhibition [15] was “Dose-dependent effect” and the inhibition [16] was “Dose-dependent effect”. The inhibition [17] was “Dose-dependent effect”, the inhibition [18] was “Active” and the inhibition [19] was “Active”. The inhibition [20] was “Active”, the inhibition [21] was “Active” and the inhibition [22] was “Active”. The inhibition [23] was “Active”, the inhibition [24] was “Active” and the inhibition [25] was “Active”.
For `C/C=C/c1ccc(Nc2ncnc3cc(OCCN4CCOCC4)c(OC)cc23)cc1`, the IC50 [2] was 22.4 µM, the IC50 [3] was 37.5 µM and the IC50 [1] was > 100 µM. The IC50 [4] was 27.6 µM.
Work on `C/C=C/c1ccc(Nc2ncnc3ccc(OCCCN4CCOCC4)cc23)cc1` yielded an IC50 [2] of 12 µM, an IC50 [3] of 17.4 µM and an IC50 [1] of 23.9 µM. It also gave an IC50 [4] of 10.4 µM.
Work on `C/C=C/c1ccc(Nc2ncnc3cc(OC)c(OCCCN4CCOCC4)cc23)cc1` yielded an IC50 [2] of 13.9 µM, an IC50 [3] of 10.3 µM and an IC50 [1] of 38.9 µM. The IC50 [4] was 14.7 µM.
`C/C=C/c1ccc(Nc2ncnc3cc(OCCCN4CCOCC4)c(OC)cc23)cc1` was tested, and the IC50 [2] was 6.34 µM, the IC50 [3] was 10.3 µM and the IC50 [1] was 10.8 µM. For the same compound, the IC50 [4] was 11.6 µM.
